Reference: ChEMBL document CHEMBL1156778, “Synthesis and structure-activity studies of biphenyl analogues of the tuberculosis drug (6S)-2-nitro-6-{[4-(trifluoromethoxy)benzyl]oxy}-6,7-dihydro-5H-imidazo[2,1-b][1,3]oxazine (PA-824)” (J Med Chem, 2010)
Converted amounts (≈) assume the structure as drawn.

Columns and labels:
[1] = tested on: Mycobacterium tuberculosis; test: Antitubercular activity against Mycobacterium tuberculosis H37Rv in aerobic condition after 7 days by microplate alamar blue assay; assay type: functional; conditions: 168 h
Summary of the method: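 M. tuberculosis H37Rv, replicating culture; 8-day microplate assay with Alamar blue added on day 7 to read growth. […] Mean of at least two independent determinations ± SD.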

[2] = tested on: Mycobacterium tuberculosis; test: Antitubercular activity against Mycobacterium tuberculosis H37Rv in anaerobic condition after 7 days by low oxygen recovery assay; assay type: functional; conditions: 168 h
Vero = test: Cytotoxicity against african green monkey Vero cells after 72 hrs by MTS assay; assay type: cell-based; conditions: Chlorocebus sabaeus
Summary of the method: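 VERO cells (CCL-81), 72 h exposure, tetrazolium dye read-out.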

[3] = Metabolic stability in pooled human liver microsomes assessed as compound remaining after 1 hr by LC-MS-MS; assay type: ADME, Microsome; conditions: read-out: Stability
Summary of the method: (§1)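 Test compound at 1 μM with pooled CD-1 mouse or human liver microsomes (0.5 mg/mL protein) and NADPH-regenerating system (3.3 mM MgCl2, 3.3 mM G6P, 0.4 U/mL G6PD, 1.3 mM NADP+) in 75 mM phosphate, pH 7.4, 0.5% DMSO, 37 °C. Stopped at 0 and 60 min with MeCN containing metoprolol internal standard. LC-MS/MS (ESI, SRM), duplicates. % remaining = 100 × mean peak-area ratio at 60 min / at 0 min.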

[4] = Metabolic stability in pooled CD1 mouse liver microsomes assessed as compound remaining after 1 hr by LC-MS-MS; assay type: ADME, Microsome; conditions: read-out: Stability; summary of the method: as §1
[5] = tested on: Mycobacterium tuberculosis; test: Antitubercular activity against Mycobacterium tuberculosis H37Rv infected in BALB/c mouse measured per mouse at 100 mg/kg, po daily for 5 days a week for 3 weeks; assay type: functional
[6] = tested on: Mycobacterium tuberculosis; test: Antitubercular activity against Mycobacterium tuberculosis H37Rv infected in BALB/c mouse assessed as ratio of lung CFU for compound to lung CFU for PA-824 at 100 mg/kg, po daily for 5 days a week for 3 weeks; assay type: functional

SMILES	MIC [1] [µM]	MIC [2] [µM]	IC50 (Vero) [µM]	remaining at 1 h [3] [%]	remaining at 1 h [4] [%]	CFU [5]	fold change (FC) [6]
O=[N+]([O-])c1cn2c(n1)OC[C@@H](OCc1cccc(-c3cccc(OCCCO)c3)c1)C2	0.58 (≈ 0.247 µg/mL)	2.5 (≈ 1.06 µg/mL)	> 125	–	–	–	–
O=[N+]([O-])c1cn2c(n1)OC[C@@H](OCc1ccc(-c3ccc(OC(F)(F)F)cc3Cl)cc1)C2	0.04 (≈ 0.0188 µg/mL)	0.78 (≈ 0.366 µg/mL)	> 125	91	86	390	23
O=[N+]([O-])c1cn2c(n1)OC[C@@H](OCc1ccccc1-c1ccc3ccccc3c1)C2	1.6 (≈ 0.642 µg/mL)	3.1 (≈ 1.24 µg/mL)	> 125	–	–	–	–
O=[N+]([O-])c1cn2c(n1)OC[C@@H](OCc1ccc(-c3ccc(Oc4ccccc4)cc3)cc1)C2	0.04 (≈ 0.0177 µg/mL)	2.7 (≈ 1.2 µg/mL)	> 125	22	48	330000	<0.01
NC(=O)c1cccc(-c2ccc(CO[C@@H]3COc4nc([N+](=O)[O-])cn4C3)cc2)c1	2.8 (≈ 1.1 µg/mL)	6.7 (≈ 2.64 µg/mL)	> 125	–	–	–	–
O=[N+]([O-])c1cn2c(n1)OC[C@@H](OCc1ccc(-c3ccc(Cl)c(C(F)(F)F)c3)cc1)C2	0.035 (≈ 0.0159 µg/mL)	1.9 (≈ 0.862 µg/mL)	> 125	92	96	30	7.7
O=[N+]([O-])c1cn2c(n1)OC[C@@H](OCc1ccccc1-c1cccc(OC(F)(F)F)c1)C2	1.9 (≈ 0.827 µg/mL)	6.3 (≈ 2.74 µg/mL)	> 125	–	–	–	–
N#Cc1ccc(-c2ccccc2CO[C@@H]2COc3nc([N+](=O)[O-])cn3C2)cc1	8.4 (≈ 3.16 µg/mL)	19 (≈ 7.15 µg/mL)	> 125	–	–	–	–
O=[N+]([O-])c1cn2c(n1)OC[C@@H](OCc1ccccc1-c1ccccc1OC(F)(F)F)C2	1.2 (≈ 0.522 µg/mL)	6.2 (≈ 2.7 µg/mL)	> 125	–	–	–	–
N#Cc1ccc(-c2ccc(CO[C@@H]3COc4nc([N+](=O)[O-])cn4C3)cc2)cc1	0.025 (≈ 0.00941 µg/mL)	0.58 (≈ 0.218 µg/mL)	> 125	95	58	4500	3.6
O=[N+]([O-])c1cn2c(n1)OC[C@@H](OCc1ccccc1-c1ccc(F)cc1)C2	1.2 (≈ 0.443 µg/mL)	3.4 (≈ 1.26 µg/mL)	> 125	–	–	–	–
O=[N+]([O-])c1cn2c(n1)OC[C@@H](OCc1cccc(-c3ccc(O)cc3)c1)C2	0.54 (≈ 0.198 µg/mL)	5.8 (≈ 2.13 µg/mL)	> 125	–	–	–	–
O=[N+]([O-])c1cn2c(n1)OC[C@@H](OCc1ccc(-c3ccc(C(F)(F)F)cc3)cc1)C2	0.03 (≈ 0.0126 µg/mL)	1.4 (≈ 0.587 µg/mL)	> 125	60	85	1100	72
CC(=O)c1ccc(-c2ccccc2CO[C@@H]2COc3nc([N+](=O)[O-])cn3C2)cc1	17 (≈ 6.69 µg/mL)	36 (≈ 14.2 µg/mL)	> 125	–	–	–	–
CCOc1ccccc1-c1ccc(CO[C@@H]2COc3nc([N+](=O)[O-])cn3C2)cc1	0.03 (≈ 0.0119 µg/mL)	0.82 (≈ 0.324 µg/mL)	> 125	50	0.2	540000	0.15
CN(C)CCOc1cccc(-c2ccc(CO[C@@H]3COc4nc([N+](=O)[O-])cn4C3)cc2)c1	1.5 (≈ 0.658 µg/mL)	18 (≈ 7.89 µg/mL)	> 125	–	–	–	–
COc1ccc(-c2ccccc2CO[C@@H]2COc3nc([N+](=O)[O-])cn3C2)cc1F	1.8 (≈ 0.719 µg/mL)	3.8 (≈ 1.52 µg/mL)	> 125	–	–	–	–

SMILES	MIC [1] [µM]	MIC [2] [µM]	IC50 (Vero) [µM]	remaining at 1 h [3] [%]	remaining at 1 h [4] [%]	CFU [5]	fold change (FC) [6]
NC(=O)c1ccc(-c2ccc(CO[C@@H]3COc4nc([N+](=O)[O-])cn4C3)cc2)cc1	2.1 (≈ 0.828 µg/mL)	15 (≈ 5.92 µg/mL)	> 125	–	–	–	–
O=[N+]([O-])c1cn2c(n1)OC[C@@H](OCc1ccccc1-c1ccc(OC(F)(F)F)cc1)C2	2.3 (≈ 1 µg/mL)	4.3 (≈ 1.87 µg/mL)	> 125	–	–	–	–
O=[N+]([O-])c1cn2c(n1)OC[C@@H](OCc1ccc(-c3ccc(O)cc3)cc1)C2	0.64 (≈ 0.235 µg/mL)	4.3 (≈ 1.58 µg/mL)	> 125	–	–	–	–
O=[N+]([O-])c1cn2c(n1)OC[C@@H](OCc1ccc(-c3ccc(OC(F)(F)F)cc3)cc1)C2	0.035 (≈ 0.0152 µg/mL)	1.3 (≈ 0.566 µg/mL)	> 125	–	–	<2	>205
O=[N+]([O-])c1cn2c(n1)OC[C@@H](OCc1cccc(-c3ccc(OCCCN4CCOCC4)cc3)c1)C2	0.69 (≈ 0.341 µg/mL)	11 (≈ 5.44 µg/mL)	> 125	–	–	–	–
O=[N+]([O-])c1cn2c(n1)OC[C@@H](OCc1ccc(-c3ccc(OC(F)(F)F)c(Cl)c3)cc1)C2	0.03 (≈ 0.0141 µg/mL)	0.9 (≈ 0.423 µg/mL)	> 125	90	84	6.4	281
CSc1ccc(-c2ccccc2CO[C@@H]2COc3nc([N+](=O)[O-])cn3C2)cc1	1.3 (≈ 0.517 µg/mL)	3.4 (≈ 1.35 µg/mL)	> 125	–	–	–	–
O=[N+]([O-])c1cn2c(n1)OC[C@@H](OCc1ccc(-c3ccc(F)cc3)cc1)C2	0.015 (≈ 0.00554 µg/mL)	1.4 (≈ 0.517 µg/mL)	> 125	75	55	5400	3
N#Cc1cccc(-c2ccccc2CO[C@@H]2COc3nc([N+](=O)[O-])cn3C2)c1	0.8 (≈ 0.301 µg/mL)	8.2 (≈ 3.09 µg/mL)	> 125	–	–	–	–
O=[N+]([O-])c1cn2c(n1)OC[C@@H](OCc1ccc(-c3ccc(Cl)c(OC(F)F)c3)cc1)C2	0.03 (≈ 0.0136 µg/mL)	1.1 (≈ 0.497 µg/mL)	> 125	83	86	150	10
O=[N+]([O-])c1cn2c(n1)OC[C@@H](OCc1ccccc1-c1ccccc1)C2	0.64 (≈ 0.225 µg/mL)	2.5 (≈ 0.878 µg/mL)	> 125	–	–	–	–
O=[N+]([O-])c1cn2c(n1)OC[C@@H](OCc1ccc(-c3ccc(C(F)(F)F)cc3Cl)cc1)C2	0.03 (≈ 0.0136 µg/mL)	1.4 (≈ 0.635 µg/mL)	> 125	92	93	540	7.2
O=[N+]([O-])c1cn2c(n1)OC[C@@H](OCc1ccc(-c3ccc(OC(F)(F)F)c(F)c3)cc1)C2	0.03 (≈ 0.0136 µg/mL)	0.34 (≈ 0.154 µg/mL)	> 125	93	86	4.3	419
O=[N+]([O-])c1cn2c(n1)OC[C@@H](OCc1ccc(-c3ccc(OCCO)cc3)cc1)C2	0.55 (≈ 0.226 µg/mL)	3.3 (≈ 1.36 µg/mL)	> 125	–	–	–	–
O=[N+]([O-])c1cn2c(n1)OC[C@@H](OCc1cccc(-c3cccc(OCCCN4CCOCC4)c3)c1)C2	1.4 (≈ 0.692 µg/mL)	11 (≈ 5.44 µg/mL)	> 125	–	–	–	–
CC(=O)c1ccc(-c2ccc(CO[C@@H]3COc4nc([N+](=O)[O-])cn4C3)cc2)cc1	0.04 (≈ 0.0157 µg/mL)	0.73 (≈ 0.287 µg/mL)	> 125	36	70	110000	<0.01
O=[N+]([O-])c1cn2c(n1)OC[C@@H](OCc1ccc(OC(F)(F)F)cc1)C2 [PRETOMANID]	0.5 (≈ 0.18 µg/mL)	2.6 (≈ 0.934 µg/mL)	> 125	82	–	–	1
